From ChEMBL document CHEMBL1145131, “Structure-based design, synthesis, and biological evaluation of irreversible human rhinovirus 3C protease inhibitors. 8. Pharmacological optimization of orally bioavailable 2-pyridone-containing peptidomimetics” (J Med Chem, 2003) come the findings set out here.

≈ marks a conversion by molar mass, not a printed value.

Data set [1] can be described thus: Compound was tested in vitro for loss of compound after 4 hours exposure to hepatocytes of monkey at 25 uM concentration. In kind it is ADME, cell-based, Hepatocyte. As to conditions: simiiformes, read-out: Metabolism.
Data set [2] is described as follows: Compound was tested for human plasma protein binding. It is filed as ADME, cell-free. In outline: (§1)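 Ultrafiltration binding. Compound added from 1 mM and 0.1 mM stocks into heparinized dog or human plasma or pH 7.4 phosphate buffer, giving final 1 and 10 μM. Incubated 1 h at 37 °C, then centrifugal ultrafiltration. Filtrate and whole plasma quantified by LCMS with internal standard. % free = filtrate/whole plasma × 100. Three replicates per species per concentration.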

The test system of data set [3] is Caco-2. To be noted: Homo sapiens.
A short description of data set [4]: Compound was tested in vitro for loss of compound after 4 hours exposure to hepatocytes of dog at 25 uM concentration. To be noted: read-out: Metabolism. In kind it is ADME, organism-based, Canis lupus familiaris, Hepatocyte.
Data set [5] in a line: Compound was tested in vitro for loss of compound after 30 min exposure to liver microsomes of human at 25 uM concentration. In kind it is ADME, organism-based. To be noted: read-out: Metabolism. In outline:
(§2)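 Pooled liver microsomes (dog, monkey or human; 1 mg/mL, 6–8 livers) with 2 mM NADPH in 100 mM potassium phosphate, pH 7.4, preincubated 1 min at 37 °C. Started with 25 μM compound, run 30 min, quenched with acetonitrile. Time-zero controls quenched before compound addition. Remaining compound by reversed-phase HPLC at 215 nm. Reported as % metabolized.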
In general terms: Liver microsomes are vesicles of endoplasmic reticulum, rich in cytochrome P450 enzymes.

The species named for data set [6] is Canis familiaris. Kind of data set: Compound was tested for plasma protein binding of dog. In kind it is ADME, organism-based, Canis lupus familiaris. Summed up:
as §1

Data set [7] in a line: Thermodynamic aqueous solubility was determined. It is filed as physicochemical. To be noted: buffer. Summed up: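 1–2 mg compound stirred in 1 mL of pH 7.0, 50 mM phosphate buffer at room temperature for 4 h. Filtered through a 0.45 μm filter. Filtrate concentration determined by HPLC against a standard of known concentration.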
A short description of data set [8]: Half-life upon exposure to human plasma. It is filed as ADME, organism-based. Summed up:
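Pooled heparinized human plasma (10 donors) or 100 mM potassium phosphate pH 7.4 buffer (n = 3 each), spiked to final 25 μM compound from acetonitrile stock. Incubated at 37 °C for 1–3 h with regular sampling. Protein precipitated with acetonitrile, then LC quantification against a 0.05–40 μg/mL standard curve. Half-life by linear regression of mean concentration-time data.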

Data set [9] concerns Enterovirus. The data set is described as follows: In vitro anti-rhinoviral activity against human rhinovirus serotypes 2,3,9,14,16,25 and 39. It is filed as functional, organism-based.
Data set [10] is described as follows: Compound was tested for plasma concentration in dogs 7 hours after oral administration (30 mg/kg) in experiment 2. In kind it is ADME, organism-based, Canis lupus familiaris. As to conditions: dog. Summed up: (§3)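 Male beagle dogs (BW ~9.3 kg, n = 3), single oral dose of 30 mg/kg. Vehicle was 80:20 propylene glycol:sterile water (15.0 mg/mL) or, in some studies, a 0.5% carboxymethyl cellulose suspension. Blood sampled up to 24 h. Plasma level at 7 h determined by LCMS. Noncompartmental analysis of individual concentration-time profiles.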

The nature of data set [11]: Compound was tested for plasma concentration in CM-monkeys 7 hours after oral administration (50 mg/kg). It is filed as ADME, organism-based, Macaca fascicularis. To be noted: cynomolgus monkey. Summed up:
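Male CM-monkeys (BW ~3.9 kg, n = 3), single oral dose of 50 mg/kg in 80:20 propylene glycol:sterile water at 15.0 mg/mL. Blood sampled periodically up to 24 h post-dose. Plasma concentration at 7 h measured by LCMS. Parameters from noncompartmental analysis of individual concentration-time data.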

Data set [12] can be described thus: Compound was tested in vitro for loss of compound after 30 min exposure to liver microsomes of dog at 25 uM concentration. In kind it is ADME, organism-based, Canis lupus familiaris. As to conditions: read-out: Metabolism. Summed up: as §2
Data set [13] in a line: Compound was tested in vitro for loss of compound after 4 hours exposure to hepatocytes of human at 25 uM concentration. It is filed as ADME, organism-based, Hepatocyte. As to conditions: read-out: Metabolism.
Data set [14] in a line: Compound was tested for plasma concentration in dogs 7 hours after oral administration (30 mg/kg) in experiment 1. In kind it is ADME, organism-based, Canis lupus familiaris. As to conditions: dog. Summed up:
as §3

Data set [15] is described as follows: Compound was tested in vitro for loss of compound after 2 hours exposure to hepatocytes of dog at 25 uM concentration. To be noted: read-out: Metabolism. In kind it is ADME, organism-based, Canis lupus familiaris, Hepatocyte.
Data set [16] is described as follows: Compound was tested in vitro for loss of compound after 30 min exposure to liver microsomes of monkey at 25 uM concentration. It is filed as ADME, Microsome. To be noted: simiiformes, read-out: Metabolism. In outline: as §2
The nature of data set [17]: Compound was tested in vitro for loss of compound after 2 hours exposure to hepatocytes of human at 25 uM concentration. It is filed as ADME, organism-based, Hepatocyte. As to conditions: read-out: Metabolism.
Data set [18] deals with T1, Human rhinovirus A protease (Human rhinovirus sp.) (UniProt Q4U254).
T1 sequence (whole entry): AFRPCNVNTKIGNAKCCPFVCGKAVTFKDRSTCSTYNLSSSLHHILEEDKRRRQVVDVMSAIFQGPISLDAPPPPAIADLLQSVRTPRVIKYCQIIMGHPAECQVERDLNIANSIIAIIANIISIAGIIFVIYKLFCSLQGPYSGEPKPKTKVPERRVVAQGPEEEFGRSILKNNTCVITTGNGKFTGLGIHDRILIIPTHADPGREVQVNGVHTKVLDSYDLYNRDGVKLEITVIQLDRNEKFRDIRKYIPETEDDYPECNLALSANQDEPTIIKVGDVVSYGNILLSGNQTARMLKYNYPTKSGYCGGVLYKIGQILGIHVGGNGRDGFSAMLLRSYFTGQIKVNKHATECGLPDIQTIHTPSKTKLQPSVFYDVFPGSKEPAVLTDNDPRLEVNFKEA

Data set [19] can be described thus: Compound was tested in vitro for loss of compound after 2 hours exposure to hepatocytes of monkey at 5 uM concentration. To be noted: simiiformes, read-out: Metabolism. In kind it is ADME, cell-based, Hepatocyte.
The subject of data set [20] is Enterovirus. Kind of data set: In vitro antirhinoviral activity against human rhinovirus serotypes 2, 3, 9, 14, 16 and 39 (mean).
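Throughout, for K obs / 1: inhibition of the human rhinovirus 3C protease enzyme.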

As to `Cc1cc(C(=O)Nc2cccn([C@@H](Cc3ccc(F)c(F)c3)C(=O)N[C@H](/C=C/C(=O)OC(C)C)C[C@@H]3CCNC3=O)c2=O)no1`, the metabolised at 4 h, 25 µM in data set [1] is 92%; in [4], 16%; in data set [13], 87%. The values for the Free in data set [2] and in [6] were 9% and 19%, respectively. Besides, the Papp (usually a coefficient for how fast a substance crosses the barrier) in [3] is 36 10e-6 cm s-1. Also, the metabolised at 0.5 h, 25 µM stood at 56% in data set [5] and 57% in [12]. Besides, the thermodynamic solubility (usually the concentration in solution at equilibrium with solid) in data set [7] is 21 µg/mL (≈ 33.6 µM). For the same compound, the half-life (commonly the time needed for the level to fall by half in the phase considered) in data set [8] is 9.7 h. Besides, the EC50 (as a rule, the concentration at which the effect is half-maximal) in [9] was determined as 78 nM. Besides, the concentration at 7 h turned out to be 959 nM in data set [10], 12 nM in data set [11] and 815 nM in data set [14].

For the compound `CCOC(=O)/C=C/[C@H](C[C@@H]1CCNC1=O)NC(=O)[C@H](CC)n1cccc(NC(=O)c2cc(C)on2)c1=O`, in data set [3], the apparent permeability coefficient (Papp) is 5 10e-6 cm s-1. The figures for the metabolised at 0.5 h, 25 µM in [5], in data set [16] and in data set [12] were 61%, 61% and 37%, respectively. The compound also registered a thermodynamic solubility in [7] of 38 µg/mL (≈ 74 µM). Besides, the metabolised at 2 h, 25 µM came to 14% in data set [15] and 82% in data set [17]. In addition, in data set [8], the half-life was 5.6 h. Also, the EC50 in data set [9] is 47 nM. For the same compound, the concentration at 7 h was under 10 nM in data set [10], 896 nM in data set [11] and 682 nM in [14]. This compound showed a K obs / 1 in [18] of 170000 M⁻¹ s⁻¹. Moreover, the metabolised at 2 h, 5 µM in data set [19] worked out at 76%.

In turn, `CCOC(=O)c1ccc(OCCC2CCN(c3ccc(C)nn3)CC2)cc1` [PIRODAVIR] gave an EC50 in data set [20] of 31 nM.
